Data: paper PMC9706633 (Poultry Science, 2022)
“Also recorded” adds a separate entry of the source.

How the values were obtained:
CCK2R = conditions: mammals, ref Noble and Roques, 2002, Miller and Gao, 2008, cited from earlier work; for binding affinities of CCK-8S and CCK-8NS to CCK2R compared: in words
cCCK1R [1] = assay: pGL3-NFAT-RE-luciferase reporter assay; format: cell-based, chicken; conditions: read-out: EC50, calcium mobilization, CHO cells expressing cCCK1R, peptide 10^−12 M - 10^−6 M, 6 h, triplicates (N = 3)
Procedure, shortened: (§1)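 CHO cells were grown in DMEM with 10% FBS at 37°C and 5% CO2. They were transiently co-transfected with 250 ng of chicken receptor plasmid (empty pcDNA3.1 as control) and 750 ng of reporter construct using jetPRIME. After 24 h, cells were reseeded and grown a further 24 h. Test peptide was then applied in DMEM, and lysate luciferase was measured. Data are mean ± SEM.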

cCCK2R [2] = assay: pGL3-NFAT-RE-luciferase reporter assay; format: cell-based, chicken; conditions: read-out: EC50, calcium mobilization, CHO cells expressing cCCK2R, peptide 10^−12 M - 10^−6 M, 6 h, triplicates (N = 3)
Procedure, shortened: as §1

cCCK1R [3] = assay: pGL4-SRE-luciferase reporter assay; format: cell-based, chicken; conditions: read-out: EC50, MAPK/ERK signaling pathway, CHO cells expressing cCCK1R, peptide 10^−12 M - 10^−6 M, 6 h, triplicates (N = 3)
Procedure, shortened: as §1

cCCK2R [4] = assay: pGL4-SRE-luciferase reporter assay; format: cell-based, chicken; conditions: read-out: EC50, MAPK/ERK signaling pathway, CHO cells expressing cCCK2R, peptide 10^−12 M - 10^−6 M, 6 h, triplicates (N = 3)
Procedure, shortened: as §1

cCCK1R [5] = assay: pGL3-CRE-luciferase reporter assay; format: cell-based, chicken; conditions: read-out: EC50, cAMP/PKA signaling pathway, CHO cells expressing cCCK1R, peptide 10^−12 M - 10^−6 M, 6 h, triplicates (N = 3)
Procedure, shortened: as §1

cCCK2R [6] = assay: pGL3-CRE-luciferase reporter assay; format: cell-based, chicken; conditions: read-out: EC50, cAMP/PKA signaling pathway, CHO cells expressing cCCK2R, peptide 10^−12 M - 10^−6 M, 6 h, triplicates (N = 3)
[7] = system: CHO cells transfected with the empty pcDNA3.1(+) vector; assay: pGL3-NFAT-RE-luciferase negative control, CHO cells with empty pcDNA3.1; format: cell-based, Chinese hamster; conditions: 6 h
Procedure, shortened: (§2)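 CHO cells (DMEM, 10% FBS, penicillin/streptomycin, 37°C, 5% CO2) seeded a day ahead and co-transfected (jetPRIME) with 250 ng empty pcDNA3.1 plus 750 ng reporter: CRE (cAMP/PKA), NFAT-RE (calcium) or SRE (MAPK/ERK). After 24 h, cells were replated in 96-well plates and grown 24 h. They were then exposed to test peptide at 10−12–10−6 M in DMEM for 6 h, lysed, and read for luciferase.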

[8] = system: CHO cells transfected with the empty pcDNA3.1(+) vector; assay: pGL4-SRE-luciferase negative control, CHO cells with empty pcDNA3.1; format: cell-based, Chinese hamster; conditions: 6 h
Procedure, shortened: as §2

[9] = system: CHO cells transfected with the empty pcDNA3.1(+) vector; assay: pGL3-CRE-luciferase negative control, CHO cells with empty pcDNA3.1; format: cell-based, Chinese hamster; conditions: 6 h
Procedure, shortened: as §2

cCCK1R [10] = assay: Western blot of ERK1/2 phosphorylation, CHO cells expressing cCCK1R; format: cell-based, chicken; conditions: 10 nM, 10 min, normalized by β-actin, N = 4
Procedure, shortened: (§3)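 CHO cells transfected with 1000 ng chicken CCK1R or CCK2R expression plasmid, grown in 24-well plates at 37 °C. At 24 h post-transfection, cells were exposed to test peptide (10 nM, 10 min), lysed, and immunoblotted with phospho-ERK1/2 (Thr202/Tyr204) and phospho-CREB (Ser133) rabbit mAbs. Densitometric bands normalized to β-actin, expressed as fold of untreated control; mean ± SEM, N = 4; t-test or ANOVA/Dunnett.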

cCCK2R [11] = assay: Western blot of ERK1/2 phosphorylation, CHO cells expressing cCCK2R; format: cell-based, chicken; conditions: 10 nM, 10 min, normalized by β-actin, N = 4
Procedure, shortened: as §3

cCCK1R [12] = assay: Western blot of CREB phosphorylation, CHO cells expressing cCCK1R; format: cell-based, chicken; conditions: 10 nM, 10 min, normalized by β-actin, N = 4
Procedure, shortened: as §3

cCCK2R [13] = assay: Western blot of CREB phosphorylation, CHO cells expressing cCCK2R; format: cell-based, chicken; conditions: 10 nM, 10 min, normalized by β-actin, N = 4
Procedure, shortened: as §3

cCCK1R [14] = assay: Overall activation of cCCK1R; parameters: species or system chicken; conditions: 3 cell-based luciferase reporter systems and western blots; CHO cells; in words
cCCK2R [15] = assay: Overall activation of cCCK2R; parameters: species or system chicken; conditions: 3 cell-based luciferase reporter systems and western blots; CHO cells; in words

Row | Substance | binding affinities of CCK-8S and CCK-8NS to CCK2R compared (CCK2R) | binding affinity to CCK2R, fold higher than CCK-4 (CCK2R) [fold] | EC50 (cCCK1R [1]) [nM] | EC50 (cCCK2R [2]) [nM] | EC50 (cCCK1R [3]) [nM] | EC50 (cCCK2R [4]) [nM] | EC50 (cCCK1R [5]) [nM] | EC50 (cCCK2R [6]) [nM] | effect on pGL3-NFAT-RE-luciferase activity in empty-vector CHO cells ([7]; N = 3) | effect on pGL3-NFAT-RE-luciferase activity in empty-vector CHO cells ([7]; N = 3, listed as CCK-8S) | effect on pGL4-SRE-luciferase activity in empty-vector CHO cells ([8]; N = 3) | effect on pGL4-SRE-luciferase activity in empty-vector CHO cells ([8]; N = 3, listed as CCK-8S) | effect on pGL3-CRE-luciferase activity in empty-vector CHO cells ([9]; N = 3) | effect on pGL3-CRE-luciferase activity in empty-vector CHO cells ([9]; N = 3, listed as CCK-8S) | ERK1/2 phosphorylation (pERK1/2) (cCCK1R [10]) | ERK1/2 phosphorylation (pERK1/2) (cCCK2R [11]) | CREB phosphorylation (pCREB) (cCCK1R [12]) | CREB phosphorylation (pCREB) (cCCK2R [13]) | activation of cCCK1R, overall (cCCK1R [14]) | activation of cCCK2R, overall (cCCK2R [15])
1 | CCK-8NS: non-sulfated octapeptide of CCK | similar | 10 |  |  |  |  |  |  |  |  |  |  |  |  |  |  |  |  |  | 
2 | DYMGWMDF [cCCK-8S, (Tyr (SO3H)^27) Cholecystokinin fragment 26-33 amide] | similar |  | 5.41 ± 1.15 | 1.93 ± 0.7 | 0.32 ± 0.26 | 1.16 ± 0.61 | 5.76 ± 1.55 | 29.6 ± 7.68 | no effect | no response | no effect | no response | no effect | no response | strongly enhance ERK1/2 phosphorylation | strongly enhance ERK1/2 phosphorylation | potently enhance CREB phosphorylation | potently enhance CREB phosphorylation | potently activated; also recorded: can potently activate cCCK1R; also recorded: activated preferentially | can potently activate cCCK2R
